Reference: ChEMBL document CHEMBL1145197 (J Med Chem, 2005)

Columns and labels:
Cannabinoid receptor 1 [1] = target: T1, Cannabinoid receptor 1 (Homo sapiens, UniProt P21554); type: cell-based, CHO
Mus musculus = test: In vivo effective dose to produce antagonism of CB agonist (WIN-55212) induced hypothermia in mouse
Rattus norvegicus = test: In vivo effective dose to produce antagonism of CB agonist (CP-55940) induced hypotension in rat
Cannabinoid receptor 2 = Cannabinoid receptor 2 (Homo sapiens, UniProt P34972); test: In vitro displacement of CP-55940 binding to human CB2 receptor expressed in CHO cells; type: cell-based
Outline: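 Radioligand binding on CHO cells stably expressing recombinant human CB2 receptor; affinity given as Ki (nM).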

Cannabinoid receptor 1 [2] = target: T1, Cannabinoid receptor 1; test: In vitro cannabinoid receptor 1 antagonism of [3H]arachidonic acid release by CHO cells; type: functional, cell-based; conditions: read-out: pA2 (converted)
P-glycoprotein (ABCB1) = P-glycoprotein (ABCB1) (Homo sapiens, UniProt P08183); test: P-glycoprotein (Pgp) factor was expressed as the ratio ofthe bottom to top transport and top to bottom transport; type: functional; conditions: not told
[3] = target: ATP-dependent translocase ABCB1 (Homo sapiens, UniProt P08183); test: Membrane passage was expressed as mean percentage of compound transported from bottom to top and from top to bottom at 3 hr after adding the compound; type: functional
ATP-dependent translocase ABCB1, sequence (P08183 whole entry): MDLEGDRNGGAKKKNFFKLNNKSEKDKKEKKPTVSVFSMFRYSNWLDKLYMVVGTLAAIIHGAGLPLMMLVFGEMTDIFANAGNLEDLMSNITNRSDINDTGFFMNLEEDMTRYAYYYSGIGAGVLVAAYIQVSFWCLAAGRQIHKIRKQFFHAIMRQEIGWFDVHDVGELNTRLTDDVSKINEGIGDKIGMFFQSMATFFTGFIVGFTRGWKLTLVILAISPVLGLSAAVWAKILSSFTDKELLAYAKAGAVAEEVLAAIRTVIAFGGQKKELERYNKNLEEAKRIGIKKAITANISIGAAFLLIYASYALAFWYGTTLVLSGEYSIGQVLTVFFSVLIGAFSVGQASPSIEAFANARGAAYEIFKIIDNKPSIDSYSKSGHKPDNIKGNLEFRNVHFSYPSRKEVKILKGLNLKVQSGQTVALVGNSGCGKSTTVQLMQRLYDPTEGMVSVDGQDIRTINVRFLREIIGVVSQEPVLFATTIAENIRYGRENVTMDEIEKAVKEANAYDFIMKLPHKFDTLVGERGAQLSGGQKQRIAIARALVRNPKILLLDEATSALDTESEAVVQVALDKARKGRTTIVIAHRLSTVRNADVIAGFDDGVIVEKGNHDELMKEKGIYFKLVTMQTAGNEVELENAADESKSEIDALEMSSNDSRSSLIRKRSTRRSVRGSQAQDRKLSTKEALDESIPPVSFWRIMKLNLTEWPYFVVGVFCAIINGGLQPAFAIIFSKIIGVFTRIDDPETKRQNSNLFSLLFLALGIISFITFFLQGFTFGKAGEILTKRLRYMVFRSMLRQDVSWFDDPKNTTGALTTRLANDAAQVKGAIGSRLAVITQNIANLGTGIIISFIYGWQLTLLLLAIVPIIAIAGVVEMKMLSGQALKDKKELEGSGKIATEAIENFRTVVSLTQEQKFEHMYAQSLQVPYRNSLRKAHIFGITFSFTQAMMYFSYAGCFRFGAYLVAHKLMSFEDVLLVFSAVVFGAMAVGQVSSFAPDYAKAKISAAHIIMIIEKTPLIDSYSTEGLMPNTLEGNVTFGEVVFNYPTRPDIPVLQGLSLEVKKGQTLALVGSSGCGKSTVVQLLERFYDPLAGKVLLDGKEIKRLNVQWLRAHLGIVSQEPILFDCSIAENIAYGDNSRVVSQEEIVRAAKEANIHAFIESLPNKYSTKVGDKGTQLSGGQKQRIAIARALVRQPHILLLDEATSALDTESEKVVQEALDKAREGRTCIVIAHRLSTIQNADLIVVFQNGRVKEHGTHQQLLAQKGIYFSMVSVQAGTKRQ

Cannabinoid receptor 2, sequence (P34972 whole entry): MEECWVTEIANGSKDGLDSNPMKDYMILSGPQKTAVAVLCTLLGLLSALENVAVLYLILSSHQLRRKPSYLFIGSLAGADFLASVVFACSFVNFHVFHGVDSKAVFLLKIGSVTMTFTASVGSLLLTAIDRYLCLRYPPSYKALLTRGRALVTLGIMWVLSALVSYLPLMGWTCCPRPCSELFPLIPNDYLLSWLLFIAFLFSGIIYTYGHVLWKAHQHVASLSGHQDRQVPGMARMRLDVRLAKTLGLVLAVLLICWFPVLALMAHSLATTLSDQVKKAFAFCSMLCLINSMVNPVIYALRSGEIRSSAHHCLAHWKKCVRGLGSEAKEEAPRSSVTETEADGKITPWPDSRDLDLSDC
T1 sequence (P21554 whole entry): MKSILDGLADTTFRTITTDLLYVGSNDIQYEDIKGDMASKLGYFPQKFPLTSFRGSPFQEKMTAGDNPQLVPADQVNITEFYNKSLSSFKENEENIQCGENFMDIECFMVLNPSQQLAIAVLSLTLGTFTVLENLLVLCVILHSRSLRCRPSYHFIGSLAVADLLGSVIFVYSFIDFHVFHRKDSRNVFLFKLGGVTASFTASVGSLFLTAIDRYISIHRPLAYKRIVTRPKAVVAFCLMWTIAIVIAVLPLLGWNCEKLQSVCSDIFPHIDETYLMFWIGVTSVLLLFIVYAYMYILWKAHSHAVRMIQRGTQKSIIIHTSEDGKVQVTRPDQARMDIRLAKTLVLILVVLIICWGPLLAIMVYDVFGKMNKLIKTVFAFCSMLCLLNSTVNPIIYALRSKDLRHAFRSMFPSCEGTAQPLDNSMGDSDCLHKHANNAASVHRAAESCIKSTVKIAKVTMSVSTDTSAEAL
P-glycoprotein (ABCB1), sequence (P08183 whole entry): as the sequence (P08183 whole entry) above

SMILES	Ki (Cannabinoid receptor 1 [1]) [nM]	Ki (Cannabinoid receptor 2) [nM]	Kb (Cannabinoid receptor 1 [2]) [nM]	LED (Mus musculus) [mg/kg]	ED50 (Rattus norvegicus) [mg/kg]	efflux ratio (P-glycoprotein (ABCB1))	Transport [3] [%]
CCc1c(C(=O)NN2CCCCC2)nc(-c2ccc(Cl)cc2Cl)n1-c1ccc(Cl)cc1	14	430	1	30	15.8	–	–
N#Cc1c(C(=O)NN2CCCCC2)nc(-c2ccc(Cl)cc2Cl)n1-c1ccc(Cl)cc1	30	1590	–	–	–	–	–
Cl.Cl.O=C(NN1CCCCC1)c1nc(-c2ccc(Cl)cc2Cl)n(-c2ccc(Cl)cc2)n1	356	3560	5.01	>30	23.6	1.5	28.3
Cc1c(C(=O)NN2CCCCC2)nc(-c2ccc(Cl)cc2Cl)n1-c1ccc(Cl)cn1	–	758	–	–	–	–	–
Cc1c(C(=O)NCc2ccc(C(F)(F)F)cc2)nc(-c2ccc(Cl)cc2Cl)n1-c1ccc(Cl)cc1	171	1980	–	–	–	–	–
Cc1c(C(=O)NN2CCCCC2)nn(-c2ccc(Cl)cc2Cl)c1-c1ccc(Cl)cc1 [RIMONABANT]	–	–	–	3	3.2	–	17.2
O=C(NN1CCCCC1)c1nc(-c2ccc(Cl)cc2Cl)c(-c2ccc(Cl)cc2)s1	227	5840	7.94	–	> 30	1.7	8.3
O=C(NN1CCCCC1)c1nc(-c2ccc(Cl)cc2Cl)n(-c2ccc(Cl)cc2)c1CF	36	906	1.26	–	–	–	–
O=C(NN1CCCCC1)c1nc(-c2ccc(Cl)cc2)n(-c2ccc(Cl)cc2Cl)n1	382	5440	25.1	–	–	–	–
Cc1c(C(=O)NN2CCCCC2)nc(-c2ccc(Cl)cc2Cl)n1-c1ccc(Cl)cc1	–	608	2.51	10	2.4	1.2	24.2
Cc1c(C(=O)NN2CCCCC2)nc(-c2ccc(Cl)cc2)n1-c1ccc(Cl)cc1Cl	403	208	20	–	> 30	–	–
Cc1c(C(=O)OC(C)(C)C)nc(-c2ccc(Cl)cc2Cl)n1-c1ccc(Cl)cc1	94	815	2.51	–	–	–	–
O=C(NN1CCCCC1)c1nc(-c2ccc(Cl)cc2)c(-c2ccc(Cl)cc2Cl)s1	> 1000	4670	63.1	–	–	–	–
O=C(NN1CCCCC1)c1cn(-c2ccc(Cl)cc2)c(-c2ccc(Cl)cc2Cl)n1	23	542	–	>30	11.7	–	–
Cc1c(C(=O)NN2CCOCC2)nc(-c2ccc(Cl)cc2Cl)n1-c1ccc(Cl)cc1	197	3300	–	–	–	–	–
Cc1c(C(=O)N2CCC(O)CC2)nc(-c2ccc(Cl)cc2Cl)n1-c1ccc(Cl)cc1	–	3960	–	–	–	–	–
Cc1c(C(=O)NN2CCCCC2)nc(-c2ccc(Cl)cc2Cl)n1-c1ccc(F)cc1	52	765	–	–	–	–	–
Cc1c(C(=O)NN2CC3CCCC3C2)nc(-c2ccc(Cl)cc2Cl)n1-c1ccc(Cl)cc1 (stereo not given)	40	1410	–	–	–	–	–
O=C(NN1CCCCC1)c1nc(-c2ccc(Cl)cc2Cl)n(-c2ccc(Cl)cc2)c1Cl	27	823	3.16	–	–	–	–
Cc1c(C(=O)NC2CC3CCC2C3)nc(-c2ccc(Cl)cc2Cl)n1-c1ccc(Cl)cc1 (stereo not given)	19	54	0.794	–	–	–	–
Cc1c(C(=O)N[C@H]2CC[C@H](O)CC2)nc(-c2ccc(Cl)cc2Cl)n1-c1ccc(Cl)cc1	399	3470	50.1	–	–	–	–
Cc1c(C(=O)NN2CCCC2)nc(-c2ccc(Cl)cc2Cl)n1-c1ccc(Cl)cc1	27	774	–	–	–	–	–
CCN(CC)C(=O)c1nc(-c2ccc(Cl)cc2Cl)n(-c2ccc(Cl)cc2)c1C	828	2520	39.8	–	–	–	–

Further lines, with some results ahead:

Ki (Cannabinoid receptor 1 [1]) [nM]	Ki (Cannabinoid receptor 2) [nM]	Kb (Cannabinoid receptor 1 [2]) [nM]	SMILES	LED (Mus musculus) [mg/kg]	ED50 (Rattus norvegicus) [mg/kg]	efflux ratio (P-glycoprotein (ABCB1))	Transport [3] [%]
35	349	–	Cc1c(C(=O)NC2CCCCCC2)nc(-c2ccc(Cl)cc2Cl)n1-c1ccc(Cl)cc1	–	–	–	–
29	634	2.51	Cc1c(C(=O)NN2CCCCC2)nc(-c2ccc(Cl)cc2Cl)n1-c1ccc(C(F)(F)F)cc1	–	–	–	–
106	326	2	COc1ccc(-n2c(-c3ccc(Cl)cc3Cl)nc(C(=O)NN3CCCCC3)c2C)cc1	–	–	–	–
35	160	0.794	Cc1c(C(=O)NC2CCCCC2)nc(-c2ccc(Cl)cc2Cl)n1-c1ccc(Cl)cc1	–	–	–	–
34	696	–	Cc1c(C(=O)N2CCc3ccccc3C2)nc(-c2ccc(Cl)cc2Cl)n1-c1ccc(Cl)cc1	–	–	–	–
333	242	6.31	Cc1c(C(=O)NOC(C)(C)C)nc(-c2ccc(Cl)cc2Cl)n1-c1ccc(Cl)cc1	–	–	–	–
33	357	–	Cc1c(C(=O)NC2CCCC2)nc(-c2ccc(Cl)cc2Cl)n1-c1ccc(Cl)cc1	–	–	–	–
64	505	2	Cc1c(C(=O)NN2CCCCCC2)nc(-c2ccc(Cl)cc2Cl)n1-c1ccc(Cl)cc1	–	–	–	–
23	746	3.98	O=C(NN1CCCCC1)c1nc(-c2ccc(Cl)cc2Cl)n(-c2ccc(Cl)cc2)c1Br	–	–	–	–
60	489	3.16	Cc1c(C(=O)NN2CCCCC2)nc(-c2ccc(Cl)cc2Cl)n1-c1ccc(Br)cc1	–	–	–	–
